# How the values were obtained:
# human recombinant PDE5 = human recombinant PDE5 (Homo sapiens, UniProt O76074); experiment: PDE5 inhibition, IMAP fluorescence polarization assay; type: biochemical; settings: for inhibition at 50 µM: read-out: PDE5 % inh at 50 (μM); for PDE5 inhibitory activity (in words): SAR statement vs parent compound; for reduction in PDE5 inhibitory activity of pyrazole vs pyrazoline: compounds 34 and 35 compared to compounds 1 and 4
# [1] = tested on: intracellular cGMP levels in HEK293 cells; experiment: Luciferase cGMP biosensor assay; type: cell-based, human; settings: for intracellular cGMP levels (luminescence), concentration dependence: pretreated with sodium nitroprusside
# Procedure, shortened: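 HEK293 cells stably expressing a GloSensor cGMP-40F construct (human PDE5A GAF-A fused to firefly luciferase) were G418-selected. Cells were seeded at 6×10⁴/well and attached overnight in DMEM + 10% FBS at 37°C, 5% CO2. They were preincubated at room temperature in CO2-independent medium with 10% FBS and 5 mmol/L luciferin. 50 μM sodium nitroprusside was added together with test compound, and luminescence was read every minute for 1 h.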
smiles,measurement,setting,value
"Cc1ccc(-c2cc(C(F)(F)F)nn2-c2ccc(S(N)(=O)=O)cc2)cc1 [Celecoxib, celecoxib, reference compound]",inhibition at 50 µM,human recombinant PDE5,66.5%
"CC(C)(C)C1=NN(c2ccc(C(=O)O)cc2)C(c2ccccc2)C1 (centres unmarked) [Compound 1, 4-(3-tert-Butyl-5-phenyl-4,5-dihydro-1H-pyrazol-1-yl)benzoic acid]",inhibition at 50 µM,human recombinant PDE5,88%
"CC(C)(C)C1=NN(c2ccc(C(=O)O)cc2)C(c2ccccc2F)C1 (centres unmarked) [Compound 2, 4-(3-(tert-Butyl)-5-(2-fluorophenyl)-4,5-dihydro-1H-pyrazol-1-yl)benzoic acid]",inhibition at 50 µM,human recombinant PDE5,86.3%
"CC(C)(C)C1=NN(c2ccc(C(=O)O)cc2)C(c2cccc(F)c2)C1 (centres unmarked) [Compound 3, 4-(3-(tert-Butyl)-5-(3-fluorophenyl)-4,5-dihydro-1H-pyrazol-1-yl)benzoic acid]",IC50,human recombinant PDE5,3.7 µM
same,inhibition at 50 µM,human recombinant PDE5,94.4%
"CC(C)(C)C1=NN(c2ccc(C(=O)O)cc2)C(c2ccc(F)cc2)C1 (centres unmarked) [Compound 4, 4-(3-tert-Butyl-5-(4-fluorophenyl)-4,5-dihydro-1H-pyrazol-1-yl)benzoic acid]",IC50,human recombinant PDE5,7.7 µM
same,inhibition at 50 µM,human recombinant PDE5,80%
"CC(C)(C)C1=NN(c2ccc(C(=O)O)cc2)C(c2ccccc2Cl)C1 (centres unmarked) [Compound 5, 4-(3-(tert-Butyl)-5-(2-chlorophenyl)-4,5-dihydro-1H-pyrazol-1-yl)benzoic acid]",inhibition at 50 µM,human recombinant PDE5,100%
"CC(C)(C)C1=NN(c2ccc(C(=O)O)cc2)C(c2cccc(Cl)c2)C1 (centres unmarked) [Compound 6, 4-(3-(tert-Butyl)-5-(3-chlorophenyl)-4,5-dihydro-1H-pyrazol-1-yl)benzoic acid]",inhibition at 50 µM,human recombinant PDE5,95.7%
"CC(C)(C)C1=NN(c2ccc(C(=O)O)cc2)C(c2ccc(Cl)cc2)C1 (centres unmarked) [Compound 7, 4-(3-tert-Butyl-5-(4-chlorophenyl)-4,5-dihydro-1H-pyrazol-1-yl)benzoic acid]",IC50,human recombinant PDE5,3.3 µM
same,inhibition at 50 µM,human recombinant PDE5,85%
"CC(C)(C)C1=NN(c2ccc(C(=O)O)cc2)C(c2ccccc2Br)C1 (centres unmarked) [Compound 8, 4-(5-(2-Bromophenyl)-3-(tert-butyl)-4,5-dihydro-1H-pyrazol-1-yl)benzoic acid]",inhibition at 50 µM,human recombinant PDE5,100%
"CC(C)(C)C1=NN(c2ccc(C(=O)O)cc2)C(c2cccc(Br)c2)C1 (centres unmarked) [Compound 9, 4-(5-(3-Bromophenyl)-3-(tert-butyl)-4,5-dihydro-1H-pyrazol-1-yl)benzoic acid]",inhibition at 50 µM,human recombinant PDE5,91.4%
"CC(C)(C)C1=NN(c2ccc(C(=O)O)cc2)C(c2ccc(Br)cc2)C1 (centres unmarked) [Compound 10, 4-(5-(4-Bromophenyl)-3-tert-butyl-4,5-dihydro-1H-pyrazol-1-yl)benzoic acid]",IC50,human recombinant PDE5,7.2 µM
same,inhibition at 50 µM,human recombinant PDE5,88%
"CC(C)(C)C1=NN(c2ccc(C(=O)O)cc2)C(c2ccc(Cl)c(Cl)c2)C1 (centres unmarked) [Compound 12, 4-(3-(tert-Butyl)-5-(3,4-dichlorophenyl)-4,5-dihydro-1H-pyrazol-1-yl)benzoic acid]",inhibition at 50 µM,human recombinant PDE5,100%
"CC(C)(C)C1=NN(c2ccc(C(=O)O)cc2)C(c2c(Cl)cccc2Cl)C1 (centres unmarked) [Compound 13, 4-(3-(tert-Butyl)-5-(2,6-dichlorophenyl)-4,5-dihydro-1H-pyrazol-1-yl)benzoic acid]",IC50,human recombinant PDE5,28.8 µM
same,inhibition at 50 µM,human recombinant PDE5,99.1%
"COc1ccccc1C1CC(C(C)(C)C)=NN1c1ccc(C(=O)O)cc1 (centres unmarked) [Compound 14, 4-(3-(tert-Butyl)-5-(2-methoxyphenyl)-4,5-dihydro-1H-pyrazol-1-yl)benzoic acid]",IC50,human recombinant PDE5,> 50 µM
same,inhibition at 50 µM,human recombinant PDE5,49.8%
"COc1ccc(C2CC(C(C)(C)C)=NN2c2ccc(C(=O)O)cc2)cc1 (centres unmarked) [Compound 15, 4-(3-tert-Butyl-5-(4-methoxyphenyl)-4,5-dihydro-1H-pyrazol-1-yl) benzoic acid]",inhibition at 50 µM,human recombinant PDE5,95%
same,fold increase in PDE5 inhibitory potency compared to methyl derivative 22,human recombinant PDE5; vs compound 22,4 fold
"COc1ccc(C2CC(C(C)(C)C)=NN2c2ccc(C(=O)O)cc2)c(OC)c1 (centres unmarked) [Compound 16, 4-(3-tert-Butyl-5-(2,4-dimethoxyphenyl)-4,5-dihydro-1H-pyrazol-1-yl)benzoic acid]",inhibition at 50 µM,human recombinant PDE5,85.8%
"COc1ccc(OC)c(C2CC(C(C)(C)C)=NN2c2ccc(C(=O)O)cc2)c1 (centres unmarked) [Compound 17, 4-(3-tert-Butyl-5-(2,5-dimethoxyphenyl)-4,5-dihydro-1H-pyrazol-1-yl)benzoic acid]",IC50,human recombinant PDE5,> 50 µM
same,inhibition at 50 µM,human recombinant PDE5,47%
"CCOc1ccccc1C1CC(C(C)(C)C)=NN1c1ccc(C(=O)O)cc1 (centres unmarked) [Compound 18, 4-(3-(tert-Butyl)-5-(2-ethoxyphenyl)-4,5-dihydro-1H-pyrazol-1-yl)benzoic acid]",IC50,human recombinant PDE5,> 50 µM
same,inhibition at 50 µM,human recombinant PDE5,42.5%
"CCOc1ccc(C2CC(C(C)(C)C)=NN2c2ccc(C(=O)O)cc2)cc1 (centres unmarked) [Compound 19, 4-(3-(tert-Butyl)-5-(4-ethoxyphenyl)-4,5-dihydro-1H-pyrazol-1-yl)benzoic acid]",inhibition at 50 µM,human recombinant PDE5,95.3%
same,relative potency/efficacy in increasing intracellular cGMP levels,"[1]; comparison among tadalafil, celecoxib, 11 and 19",substantially higher efficacy
same,"intracellular cGMP levels (luminescence), concentration dependence",[1],concentration-dependent increase
"CC(C)(C)C1=NN(c2ccc(C(=O)O)cc2)C(c2cccc([N+](=O)[O-])c2)C1 (centres unmarked) [Compound 20, 4-(3-tert-Butyl-5-(3-nitrophenyl)-4,5-dihydro-1H-pyrazol-1-yl)benzoic acid]",IC50,human recombinant PDE5,3.2 µM
same,inhibition at 50 µM,human recombinant PDE5,87.6%
"CC(C)(C)C1=NN(c2ccc(C(=O)O)cc2)C(c2ccc([N+](=O)[O-])cc2)C1 (centres unmarked) [Compound 21, 4-(3-tert-Butyl-5-(4-nitrophenyl)-4,5-dihydro-1H-pyrazol-1-yl)benzoic acid]",inhibition at 50 µM,human recombinant PDE5,91%
"CC(C)(C)C1=NN(c2ccc(C(=O)O)cc2)C(c2ccc(C#N)cc2)C1 (centres unmarked) [Compound 23, 4-(3-tert-Butyl-5-(4-cyanophenyl)-4,5-dihydro-1H-pyrazol-1-yl)benzoic acid]",IC50,human recombinant PDE5,13.8 µM
same,inhibition at 50 µM,human recombinant PDE5,75%
"CC(C)(C)C1=NN(c2ccc(C(=O)O)cc2)C(c2ccc(O)cc2)C1 (centres unmarked) [Compound 24, 4-(3-tert-Butyl-5-(4-hydroxyphenyl)-4,5-dihydro-1H-pyrazol-1-yl)benzoic acid]",inhibition at 50 µM,human recombinant PDE5,77.1%
"CC(C)(C)C1=NN(c2ccc(C(=O)O)cc2)C(c2ccc(-c3ccccc3)cc2)C1 (centres unmarked) [Compound 25, 4-(5-([1,1’-Biphenyl]-4-yl)-3-(tert-butyl)-4,5-dihydro-1H-pyrazol-1-yl)benzoic acid]",IC50,human recombinant PDE5,35.6 µM
same,inhibition at 50 µM,human recombinant PDE5,100%
"CC(C)(C)C1=NN(c2ccc(C(=O)O)cc2)C(c2ccc3ccccc3c2)C1 (centres unmarked) [Compound 26, 4-(3-(tert-Butyl)-5-(naphthalen-2-yl)-4,5-dihydro-1H-pyrazol-1-yl)benzoic acid]",IC50,human recombinant PDE5,21.8 µM
same,inhibition at 50 µM,human recombinant PDE5,80%
"CC(C)(C)C1=NN(c2ccc(C(=O)O)cc2)C(c2ccco2)C1 (centres unmarked) [Compound 27, 4-(3-tert-Butyl-5-(furan-2-yl)-4,5-dihydro-1H-pyrazol-1-yl)benzoic acid]",PDE5 inhibitory activity (in words),human recombinant PDE5,detrimental to the activity
same,inhibition at 50 µM,human recombinant PDE5,23.6%
"CC(C)(C)C1=NN(c2ccc(C(=O)O)cc2)C(c2cccs2)C1 (centres unmarked) [Compound 28, 4-(3-tert-Butyl-5-(thiophen-2-yl)-4,5-dihydro-1H-pyrazol-1-yl)benzoic acid]",PDE5 inhibitory activity (in words),human recombinant PDE5,detrimental to the activity
same,inhibition at 50 µM,human recombinant PDE5,28.1%
"CC(C)(C)C1=NN(c2cccc(C(=O)O)c2)C(c2ccc(Cl)cc2)C1 (centres unmarked) [Compound 29, 3-(3-tert-Butyl-5-(4-chlorophenyl)-4,5-dihydro-1H-pyrazol-1-yl)benzoic acid]",inhibition at 50 µM,human recombinant PDE5,100%
same,fold reduction in PDE5 inhibitory potency compared to compound 7,"human recombinant PDE5; vs compound 7 (4-COOH, 4-chlorophenyl)",3 fold
"CC(C)(C)C1=NN(c2ccccc2C(=O)O)C(c2ccc(Cl)cc2)C1 (centres unmarked) [Compound 30, 2-(3-tert-Butyl-5-(4-chlorophenyl)-4,5-dihydro-1H-pyrazol-1-yl)benzoic acid]",PDE5 inhibitory activity (in words),human recombinant PDE5,diminished the activity
same,inhibition at 50 µM,human recombinant PDE5,46%
"CC(C)(C)c1cc(-c2ccccc2)n(-c2ccc(C(=O)O)cc2)n1 [Compound 34, 4-(3-tert-Butyl-5-phenyl-1H-pyrazol-1-yl)benzoic acid]",IC50,human recombinant PDE5,18.9 µM
same,reduction in PDE5 inhibitory activity of pyrazole vs pyrazoline,human recombinant PDE5,3–4 times
same,inhibition at 50 µM,human recombinant PDE5,72%
"CC(C)(C)c1cc(-c2ccc(F)cc2)n(-c2ccc(C(=O)O)cc2)n1 [Compound 35, 4-(3-tert-Butyl-5-(4-fluorophenyl)-1H-pyrazol-1-yl) benzoic acid]",IC50,human recombinant PDE5,31.3 µM
same,reduction in PDE5 inhibitory activity of pyrazole vs pyrazoline,human recombinant PDE5,3–4 times
same,inhibition at 50 µM,human recombinant PDE5,75%
"CCOC(=O)c1ccc(N2N=C(C(C)(C)C)CC2c2ccc(Cl)cc2)cc1 (centres unmarked) [Compound 36, Ethyl 4-(3-tert-butyl-5-(4-chlorophenyl)-4,5-dihydro-1H-pyrazol-1-yl)benzoate]",PDE5 inhibitory activity (in words),human recombinant PDE5,diminished the PDE5 inhibitory activity
same,inhibition at 50 µM,human recombinant PDE5,10.5%
"CCOC(=O)c1ccc(N2N=C(C(C)(C)C)CC2c2cccc([N+](=O)[O-])c2)cc1 (centres unmarked) [Compound 37, Ethyl 4-(3-tert-butyl-5-(3-nitrophenyl)-4,5-dihydro-1H-pyrazol-1-yl)benzoate]",PDE5 inhibitory activity (in words),human recombinant PDE5,diminished the PDE5 inhibitory activity
same,inhibition at 50 µM,human recombinant PDE5,16%
"CN1CC(=O)N2[C@H](c3ccc4c(c3)OCO4)c3[nH]c4ccccc4c3C[C@@H]2C1=O [Tadalafil, tadalafil, reference compound]","intracellular cGMP levels (luminescence), concentration dependence",[1],concentration-dependent increase

# — paper PMC7686114 (Bioorganic chemistry, 2020)
